Assay outcomes from PubChem.
Hits are enriched below; roughly 2.1% of the tested compounds scored in any of these assays.
ERp5 block: inhibitors of human ERp5. inhibition, % at 9.99 µM. Q15084. ERp5 insulin aggregation, absorbance 650 nm, 90 min. AID 651711. 350,000 compounds, 0.05% hits;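 active means mean replicate inhibition above about 25%, with every replicate also reaching it, limit read from the data, passing the limit was not always enough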
ARNT TACC3 PPI: disrupts binding between human ARNT and TACC3. Q9Y6A5. AlphaScreen His-ARNT PAS-B/GST-TACC3 binding, luminescence; TACC3 fragment carries E629A point mutation. inhibition, % at 9.99 µM. 390,000 compounds, 0.66% hits;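 active means mean inhibition of replicates at least 50% and at least half of replicates each reaching 50%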;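 further: 0% = complete ARNT plus TACC3 wells and 100% = ARNT alone without TACC3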
FN deposition inh: fibronectin deposition inhibition; AH1F fibroblasts, Alexa488-fibronectin deposition fluorescence, overnight; 350,000 compounds, 0.086% hits; inhibition, % at 12.6 µM;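 active means mean inhibition across replicates of 30% or more, regardless of how many single replicates reach that level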;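 further: positive control wells lacked labelled fibronectin entirely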
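Material – AH1F fibroblast monolayer, labelled fibronectin deposition · Reagent – labelled fibronectin 24 nM · Timing – 1 h adhesion, overnight exposure · Measured by – fluorescence at 485 nm excitation, 525 nm emission · Read-out – inhibition of fibronectin deposition signal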
PDI inh: inhibitors of human protein disulfide isomerase; P07237; PDI insulin aggregation turbidity, A650, 90 min; inhibition, % at 10 µM; 350,000 compounds, 0.052% hits; AID 588391;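 active means mean inhibition across replicates of 30% or more, whatever share of single replicates reach that level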
Target sequence (P07237 whole entry, looked up): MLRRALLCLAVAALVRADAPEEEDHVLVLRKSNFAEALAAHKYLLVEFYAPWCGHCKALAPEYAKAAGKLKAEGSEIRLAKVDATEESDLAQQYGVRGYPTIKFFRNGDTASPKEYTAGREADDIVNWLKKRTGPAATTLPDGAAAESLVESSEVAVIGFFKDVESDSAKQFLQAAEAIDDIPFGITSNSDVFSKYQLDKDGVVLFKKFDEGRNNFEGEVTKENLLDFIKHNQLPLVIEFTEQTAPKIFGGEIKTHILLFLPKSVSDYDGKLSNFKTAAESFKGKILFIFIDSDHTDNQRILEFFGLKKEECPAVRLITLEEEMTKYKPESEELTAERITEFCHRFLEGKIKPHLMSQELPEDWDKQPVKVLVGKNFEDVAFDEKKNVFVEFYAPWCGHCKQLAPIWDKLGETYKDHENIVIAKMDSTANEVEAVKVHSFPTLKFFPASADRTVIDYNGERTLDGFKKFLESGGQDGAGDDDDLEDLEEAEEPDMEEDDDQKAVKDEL
FGF22 binding: FGF22 (human) thermal shift binding | 340,000 compounds, 1.5% hits | recombinant FGF22 thermal shift, SYPRO orange fluorescence; percent of sucrose octasulfate shift, DMSO zero | activity (Tm shift, normalised), % at 9.99 µM;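 active means mean Tm shift, scaled 0 neutral to 100 positive control, at about 1.3% or above, every replicate too, limit read from the data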
MLL AF4-AF9 inh: blocks AF4 peptide binding to human AF9. P42568. AlphaScreen, biotin-AF4 peptide binding to FLAG-AF9. inhibition, % at 10 µM. 350,000 compounds, 0.47% hits. AID 651704;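 active means every replicate reaching a set inhibition limit, whatever the replicate mean, cut at about 25% in these data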;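 further: 0% = plate neutral control median and 100% = total signal loss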
Numbers without * were called inactive; ? = inconclusive; / = not tested or not shown; + = active, no number.

SMILES	ERp5 block	ARNT TACC3 PPI	FN deposition inh	PDI inh	FGF22 binding	MLL AF4-AF9 inh
O=c1[nH]nc(CNc2cccc(C(F)(F)F)c2)c2ccccc12	-8.7	0.8	-11.1	-10.6	0.2	-1.7
O=C(C[C@@H]1C=C[C@H](NC(=O)Cc2cccnc2)[C@H](CO)O1)Nc1ccc(-c2ccccc2)cc1	-1.0	/	-6.8	/	/	-4.2
O=C(Nc1cccc(Cl)c1)N1C[C@@H]2[C@H](c3ccccc31)[C@@H](CO)N2C(=O)C1CC1	-3.6	1.4	22.1	/	-0.4	-22.2
Cc1ccc(S(=O)(=O)NCC(=O)N2CCC(C)CC2)cc1	-6.8	-9.1	3.4	6.2	-0.2	48.4*
COc1ccccc1-c1nnc(NC(=O)c2ccc(S(=O)(=O)N3CCOCC3)cc2)o1	0.6	46.1*	0.4	-2.9	0.1	3.0
CC(OC(=O)C1CC1)C(=O)Nc1cc(C(F)(F)F)ccc1Cl (centres undefined)	6.0	-19.8	-3.9	-5.4	43.5*	-5.8
C[C@@H]1CN([C@H](C)CO)C(=O)c2cccc(NC(=O)C3CC3)c2O[C@H]1CN(C)Cc1ccc(-c2ccccc2)cc1	0.9	14.2	/	/	-0.3	1.9
O=C(O)CC1S/C(=N/N=C/C=C/c2ccccc2[N+](=O)[O-])NC1=O (centres undefined)	/	34.4*	0.8	1.5	/	/
CCN1CCN(CC(O)COC(c2ccccc2)c2ccccc2)CC1 (centres undefined)	5.2	0.0	4.1	0.7	43.9*	-1.5
COc1cc(O)c(C(CC(=O)N2CCCC(C)C2)c2ccc(N(C)C)cc2)c(OC)c1 (centres undefined)	1.6	10.5	-1.8	5.6	-0.3	19.0
COC1CCN(C(=O)CC2C(=O)NCCN2CC2CCCCC2)CC1 (centres undefined)	-1.1	0.5	/	-6.4	43.1*	-2.9
CCC(=O)N1CC2(CN(Cc3ccccc3Cl)C2)c2c([nH]c3cc(OC)ccc23)[C@@H]1CO	-4.2	/	/	/	0.1	28.5*
O=C(NCC[C@H]1CC[C@H](NC(=O)C2CCCCC2)[C@@H](CO)O1)Nc1ccc(Cl)cc1	2.9	-6.3	0.0	/	0.0	10.1
Cc1sc(N/N=C/c2ccco2)nc1-c1ccccc1	2.5	12.7	-2.6	-0.6	43.6*	25.5*
O=c1cc(O)n(C2CCCCCC2)c(=O)[nH]1	-0.3	+	3.3	9.9	-0.2	-5.4
O=C(O)c1cc2c(o1)CCC/C2=N\O	-1.8	-10.5	/	-7.4	0.1	3.3
CCC(=O)N1CC2(C1)[C@@H](c1ccc(-c3cccc(C)c3)cc1)[C@@H](CO)N2S(C)(=O)=O	-4.2	/	-6.5	/	0.4	-1.5
C[C@@H](NC(=O)C[C@@H]1C[C@@H]2c3cc(NS(C)(=O)=O)ccc3O[C@@H]2[C@@H](CO)O1)c1ccccc1	-2.4	-4.2	/	/	0.4	-1.5
CCC(=O)Nc1ccc2c(c1)C(=O)N(C)C[C@@H](OC)[C@@H](C)CN(C(=O)c1ccccn1)[C@H](C)CO2	-1.1	-5.7	2.0	/	0.4	?
O=C(C[C@@H]1C=C[C@H](NS(=O)(=O)c2ccccc2)[C@H](CO)O1)NCc1ccncn1	-0.5	/	/	/	0.1	-2.6
Cn1cccc1C(=O)C(=O)Nc1ccccc1C(F)(F)F	-1.3	-3.0	-4.9	9.0	43.2*	-0.2
Cc1noc(C)c1S(=O)(=O)Nc1ccc2c(c1)CC(=O)N([C@H](C)CO)C[C@@H](C)[C@@H](CN(C)S(C)(=O)=O)O2	/	-21.6	/	/	-0.1	/
CCCC(=O)Nc1ccc2c(c1)C(=O)N(C)[C@@H]1CC[C@H](CC(=O)NCc3ccccc3Cl)O[C@@H]1CO2	5.0	-0.9	-4.8	/	0.1	0.7
CSc1ncccc1C(=O)N1CCN(S(=O)(=O)c2cc(C)ccc2C)CC1	0.1	-1.2	4.8	6.9	-0.4	2.1
Cc1nnc(SCCOc2ccccc2)s1	-3.7	-4.2	-1.9	-1.8	44.1*	0.8
C/C=C/c1cnc2c(c1)C(=O)N([C@H](C)CO)C[C@H](C)[C@@H](CN(C)C(=O)C1CCOCC1)O2	-3.9	-6.4	/	/	0.1	-1.8
O=C(N/N=C/c1ccccn1)c1cccc(S(=O)(=O)Nc2ccccc2Cl)c1	-9.8	65.1*	2.0	4.7	0.8	-3.0
O=C(O)c1ccccc1NS(=O)(=O)c1ccc(NNC(=S)Nc2ccc(OC(F)F)cc2)c([N+](=O)[O-])c1	-3.7	33.5	7.0	-5.0	/	27.4*
